Measured values as given in PubChem BioAssay.
The source made the active and inactive calls.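 The calls were made as follows, unless noted: active = viability loss from added drug above about 55%, and viability with drug at most 40%, in both replicates (limit read from the data, passing the limit was not always enough); inconclusive = both conditions met in only one replicate; inactive = neither replicate meets both conditions.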

Legend:
[1] = Her2 expression decrease, cell viability multiplex – SKBR3 breast tumor cells, AlphaScreen, ATP viability, primary screen (AID 461;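 active = Her2 level under about 52% in both replicate screens, with viability over 70% of control, limit read from the data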;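 as to Her2 level: lower value means less Her2 protein in the cells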;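 as to viability: percent of carrier control wells set as 100% viability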); conditions: SKBR3 Her2 protein level, 18-24 h, measured here: SKBR3 viability, ATP luminescence, at 10 µM
[2] = target: Receptor tyrosine-protein kinase erbB-2 (Homo sapiens) (UniProt P04626); test: as above; conditions: 18-24 h, at 10 µM, stronger effect = lower value
[3] = reduced viability of SK-BR-3 breast cancer cells – cell-based, 24 h, human, pilot screen (AID 572;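 active = viability at or below 10% of carrier control in both of two separate runs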;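 also: compound exposure lasted between 18 and 24 h rather than exactly 24 h; 100% = carrier-treated control wells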); conditions: SK-BR-3 viability, CellTiter-Glo luminescence, at 10 µM, stronger effect = lower value
[4] = HUVEC growth inhibition – cell-based, human, primary screen (AID 575;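 active = viability at or below 30% in both replicate assays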;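 also: 100% = median of untreated cell wells with 0.1% DMSO on each plate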); conditions: HUVEC proliferation, CellTiter-Glo luminescence, 72 h; at 10 µM; stronger effect = lower value
Outline: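 Test system: primary human umbilical vein endothelial cells; medium: endothelial basal medium with 2% FBS plus growth supplements; dosing: 10 µM compound only; times: 72 h treatment at 37 °C; signal: CTG luminescence; read-out: % viability relative to median vehicle-well signal on each plate; control set: vehicle and MePR control wells; plate: 384-well, collagen-coated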

[5] = MRP1 drug-resistance reversers in H69AR cells – cell-based, doxorubicin co-treatment, pilot screen (AID 601); conditions: CellTiter-Glo, 72 h, at 10 µM; for differential viability (reversal): stronger effect = higher value
[6] = yeast transport mutant growth inhibition pilot in 384-well plates, post-Golgi transport modulator project (AID 636; in the data active = inhibition above about 31%); conditions: absorbance 615 nm, about 18 h, stronger effect = higher value
[7] = growth suppression of yeast trafficking mutant, preliminary HTS, modulators of trafficking downstream of Golgi apparatus project, 1536-format plate, OD 615 nm (AID 637; in the data active = inhibition above about 30%); conditions: yeast transport mutant growth, absorbance 615 nm, 18 h; stronger effect = higher value
[8] = H69AR cell proliferation blockers – human, duplicate replicates, primary screen (AID 580;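 active = viability at or under a set limit in both replicates, limit being median viability minus 3 SD, cut at about 48% in these data, passing the limit was not always enough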;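 also: 100% = mean luminescence of untreated wells and 0% = no signal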); conditions: H69AR lung tumor cells viability, ATP luminescence, 72 h; at 10 µM; stronger effect = lower value
[9] = H69AR cells + 2 uM doxorubicin, measured here: viability with 2 uM doxorubicin, stronger effect = lower value
[10] = H69AR cells, compound alone cytotoxicity

Sequence of Receptor tyrosine-protein kinase erbB-2 (Homo sapiens) (P04626 whole entry, looked up): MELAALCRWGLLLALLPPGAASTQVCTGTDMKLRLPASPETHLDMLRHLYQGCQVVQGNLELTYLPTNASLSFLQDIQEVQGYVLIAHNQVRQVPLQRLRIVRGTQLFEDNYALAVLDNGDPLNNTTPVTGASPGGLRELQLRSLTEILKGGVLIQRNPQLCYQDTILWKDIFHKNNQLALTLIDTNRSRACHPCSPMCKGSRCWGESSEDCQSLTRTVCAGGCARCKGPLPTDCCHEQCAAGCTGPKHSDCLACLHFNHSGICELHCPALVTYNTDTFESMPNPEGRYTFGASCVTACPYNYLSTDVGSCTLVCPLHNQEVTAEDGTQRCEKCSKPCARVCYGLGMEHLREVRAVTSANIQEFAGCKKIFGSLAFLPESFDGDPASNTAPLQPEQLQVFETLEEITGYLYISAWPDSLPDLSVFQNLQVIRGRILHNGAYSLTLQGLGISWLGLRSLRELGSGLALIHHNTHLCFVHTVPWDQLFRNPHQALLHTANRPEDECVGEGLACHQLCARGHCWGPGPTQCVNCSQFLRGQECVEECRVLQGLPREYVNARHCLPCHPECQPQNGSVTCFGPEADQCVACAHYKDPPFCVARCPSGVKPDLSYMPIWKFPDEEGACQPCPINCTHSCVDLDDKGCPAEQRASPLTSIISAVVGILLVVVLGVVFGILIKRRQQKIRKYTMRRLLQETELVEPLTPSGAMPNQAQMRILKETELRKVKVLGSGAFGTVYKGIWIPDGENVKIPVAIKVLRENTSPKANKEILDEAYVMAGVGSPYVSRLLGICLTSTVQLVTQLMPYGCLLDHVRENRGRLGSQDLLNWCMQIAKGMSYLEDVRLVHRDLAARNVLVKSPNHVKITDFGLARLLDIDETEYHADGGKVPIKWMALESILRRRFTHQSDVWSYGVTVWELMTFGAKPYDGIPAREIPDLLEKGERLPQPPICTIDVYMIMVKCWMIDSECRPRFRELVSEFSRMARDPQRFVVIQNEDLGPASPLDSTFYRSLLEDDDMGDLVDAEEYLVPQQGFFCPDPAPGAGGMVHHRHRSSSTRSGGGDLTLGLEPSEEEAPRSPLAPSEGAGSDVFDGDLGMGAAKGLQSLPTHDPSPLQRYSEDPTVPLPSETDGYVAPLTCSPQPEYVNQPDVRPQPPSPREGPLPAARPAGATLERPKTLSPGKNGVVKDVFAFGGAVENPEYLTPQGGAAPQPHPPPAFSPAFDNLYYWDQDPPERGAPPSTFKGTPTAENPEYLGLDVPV

| Compound | viability [1] | Her2 level [2] | viability [3] | viability [4] | differential viability (reversal) ([5]; H69AR cells + 2 uM doxorubicin) | viability [5, 9] | viability [5, 10] | inhibition [6] | inhibition [7] | viability [8] |
| --- | --- | --- | --- | --- | --- | --- | --- | --- | --- | --- |
| Cc1ccc(Cn2c(C)nc3c(c2=O)c2nc4ccccc4nc2n3Cc2ccco2)cc1 | 118% | 71.5% (inactive) | 118% (inactive) | 54.9% (inactive) | -1.46% (inactive) | 50.5% | 49% | 1.32% (inactive) | 1.8% (inactive) |  |
| Cc1ccc2cc(CN(CCN3CCCC3)C(=O)Nc3ccc(F)cc3)c(=O)[nH]c2c1C | 94.5% | 81% (inactive) | 94.5% (inactive) | 38.8% (inactive) | -12.2% (inactive) | 25.6% | 13.5% | 0.52% (inactive) | -0.79% (inactive) |  |
| COCc1cc(=O)[nH]c(Nc2nc3ccccc3o2)n1 | 112% | 80% (inactive) | 112% (inactive) |  | -9.32% (inactive) | 39.6% | 30.3% | -4.27% (inactive) | -6.72% (inactive) | 30.3% (active) |
| Cc1ccc2c(c1)c1c(n2CC(O)Cn2c(C)nc3ccccc32)/C(=N\O)CCC1 (configuration not stated) | 108% | 76.5% (inactive) | 108% (inactive) | 1.52% (active) | -12.7% (inactive) | 44.1% | 31.5% | -4.27% (inactive) | 15.4% (inactive) |  |
| O=C(O)CCc1cc(I)c(Oc2ccc(O)c(I)c2)c(I)c1 | 104% | 76.5% (inactive) | 104% (inactive) |  | 3.29% (inactive) | 98.8% | 102% |  |  | 102% (inactive) |
| Nc1nc(N2CCN(C/C=C/c3ccccc3)CC2)nc2ccccc12 | 80.5% | 98.5% (inactive) | 80.5% (inactive) |  | 5.93% (inactive) | 86.1% | 92% | -5.07% (inactive) | -2.13% (inactive) | 92% (inactive) |
| O=C(NC1CCCCC1)C(c1ccccc1)N(Cc1ccco1)C(=O)Cn1cnc2ccccc21 (configuration not stated) | 102% | 90% (inactive) | 102% (inactive) |  | 8.18% (inactive) | 70.1% | 78.3% | -5.33% (inactive) | -4.92% (inactive) | 78.3% (inactive) |
| Cc1cccc(Nc2ncc3c(n2)CC(c2ccco2)CC3=O)c1 (configuration not stated) | 81.5% | 83% (inactive) | 81.5% (inactive) |  | -2.41% (inactive) | 77.9% | 75.5% | 0.26% (inactive) | 4.17% (inactive) | 75.5% (inactive) |
| O=C(CC(=O)c1cc(Cl)ccc1O)c1ccccc1 | 131% | 89% (inactive) | 131% (inactive) |  | -9.6% (inactive) | 21% | 11.4% | 94.7% (active) | 61.3% (active) | 11.4% (active) |
| CCOc1ccc2nc(NC(=O)C(NS(=O)(=O)c3cccs3)C(C)C)sc2c1 (configuration not stated) | 116% | 68.5% (inactive) | 116% (inactive) |  | 11.7% (inactive) | 75% | 86.7% | 0% (inactive) | -1.9% (inactive) | 86.7% (inactive) |
| Clc1ccc(Cl)c(-c2nn3c(COc4ccccc4)nnc3s2)c1 | 96% | 69% (inactive) | 96% (inactive) |  | 1.02% (inactive) | 71.9% | 72.9% | -5.07% (inactive) | 5.32% (inactive) | 72.9% (inactive) |
| Cc1ccc(C(C)C)c(OCc2nnc(SCC(=O)Nc3ncc(C)s3)n2C)c1 | 89.5% | 86% (inactive) | 89.5% (inactive) |  | 1.44% (inactive) | 39.7% | 41.1% | 0% (inactive) | -5.48% (inactive) | 41.1% (active) |
| CCOC(=O)c1cc2sc(C)cc2n1CC(=O)NCc1ccc(F)cc1 | 65% | 73% (inactive) | 65% (inactive) |  | 17.1% (inactive) | 52.3% | 69.4% | -6.32% (inactive) | -3% (inactive) | 69.4% (inactive) |
| CCOC(=O)c1ccc(N=Cc2nc(-c3ccccc3)oc2OC(C)=O)cc1 | 106% | 75.5% (inactive) | 106% (inactive) |  | -5.29% (inactive) | 23.2% | 17.9% | -4.47% (inactive) | -2.38% (inactive) | 17.9% (active) |
| Cc1ccc2c(c1)-c1c(cnn1CC(=O)Nc1ccccc1N1CCN(C)CC1)CO2 | 93.5% | 84% (inactive) | 93.5% (inactive) |  | 4.26% (inactive) | 80.9% | 85.2% | -1.2% (inactive) | -3.28% (inactive) | 85.2% (inactive) |
| COc1ccc(-c2cc3c(=O)n(CC(=O)NC4CCN(Cc5ccccc5)CC4)ncn3n2)cc1 | 75% | 103% (inactive) | 75% (inactive) |  | -0.715% (inactive) | 75% | 74.2% | -5.66% (inactive) | -0.83% (inactive) | 74.2% (inactive) |

| Compound | viability [1] | Her2 level [2] | viability [3] | viability [4] | differential viability (reversal) ([5]; H69AR cells + 2 uM doxorubicin) | viability [5, 9] | viability [5, 10] | inhibition [6] | inhibition [7] | viability [8] |
| --- | --- | --- | --- | --- | --- | --- | --- | --- | --- | --- |
| NC(=O)c1cc(-c2ccccc2)nc(N2CCOCC2)n1 | 102% | 69.5% (inactive) | 102% (inactive) |  | 12.1% (inactive) | 72.3% | 84.4% | -2.97% (inactive) | -6.35% (inactive) | 84.4% (inactive) |
| Oc1ccccc1-c1cc(C(F)(F)C(F)F)[nH]n1 | 97% | 93% (inactive) | 97% (inactive) |  | 11.3% (inactive) | 87.1% | 98.3% | -2.69% (inactive) | 2.83% (inactive) | 98.3% (inactive) |
| O=C(CSc1n[nH]c(-c2ccco2)n1)Nc1sc2c(c1C(=O)Nc1ccccc1)CCCC2 | 99.5% | 99% (inactive) | 99.5% (inactive) |  | -13% (inactive) | 78.9% | 65.9% | -4.42% (inactive) | -10.7% (inactive) | 65.9% (inactive) |
| CC1CCc2nc(NC(=O)CN3CCN(Cc4ccc5c(c4)OCO5)CC3)sc2C1 (configuration not stated) | 90.5% | 77.5% (inactive) | 90.5% (inactive) |  | 14.3% (inactive) | 73.5% | 87.8% | -0.66% (inactive) | 2.1% (inactive) | 87.8% (inactive) |
| Cc1cc(O)c(-c2cc(C(=O)Nc3ccc(S(=O)(=O)N4CCOCC4)cc3)[nH]n2)cc1C | 120% | 41% (active) | 120% (inactive) |  | -21.6% (inactive) | 59.2% | 37.6% | -5.14% (inactive) | -5.08% (inactive) | 37.6% (active) |
| CCc1ccc2oc(-c3cc(N)ccc3Cl)nc2c1 | 102% | 87.5% (inactive) | 102% (inactive) |  | -12.2% (inactive) | 89.4% | 77.2% | -0.54% (inactive) | -4% (inactive) | 77.2% (inactive) |
| CCC1CCc2c(sc3ncnc(N4CCOCC4)c23)C1 (configuration not stated) | 89.5% | 87% (inactive) | 89.5% (inactive) |  | -14.3% (inactive) | 104% | 89.3% | -5.14% (inactive) | -0.16% (inactive) | 89.3% (inactive) |
| CCOC(=O)c1cc(-c2ccc3c(c2)OCO3)nc2onc(C)c12 | 110% | 89.5% (inactive) | 110% (inactive) |  | -3.71% (inactive) | 70.9% | 67.2% | -4.93% (inactive) | 2.9% (inactive) | 67.2% (inactive) |
| COc1cc2c(N3CCOCC3)cc(O)c(CC(=O)Nc3ccccc3)c2cc1OC | 90.5% | 98.5% (inactive) | 90.5% (inactive) |  | -14% (inactive) | 89.3% | 75.3% | -5.32% (inactive) | -6.89% (inactive) | 75.3% (inactive) |
| ON=C1/C(=N\O)CC2(C/C1=N/O)OCCO2 | 89% | 113% (inactive) | 89% (inactive) |  | -0.75% (inactive) | 87.7% | 86.9% | -8.27% (inactive) | -2.1% (inactive) | 86.9% (inactive) |
| CCOc1ccc2nc(NC(=O)CSc3nc4ccccc4c(=O)n3Cc3ccco3)sc2c1 | 82.5% | 84% (inactive) | 82.5% (inactive) |  | -0.105% (inactive) | 45.4% | 45.2% | -5.95% (inactive) | -1.97% (inactive) | 45.2% (active) |
| Cc1ccc(C(=O)/C=C/Nc2cccc(O)c2)cc1 | 111% | 76% (inactive) | 111% (inactive) |  | 3.02% (inactive) | 82.1% | 85.1% | -7.03% (inactive) | -1.83% (inactive) | 85.1% (inactive) |
| COc1cc2nc(SCC(=O)NC3CC3)n(CCC3=CCCCC3)c(=O)c2cc1OC | 102% | 107% (inactive) | 102% (inactive) |  | 9.46% (inactive) | 65.1% | 74.5% | -2.11% (inactive) | -4.33% (inactive) | 74.5% (inactive) |
| Oc1ccc(N2CCN(C(c3ccncc3)c3nnnn3C3CCCC3)CC2)cc1 (configuration not stated) | 76% | 82.5% (inactive) | 76% (inactive) |  | 4.33% (inactive) | 87.6% | 91.9% | -5.2% (inactive) | 2.58% (inactive) | 91.9% (inactive) |
| Cc1cccc(NC(=O)c2cc(NC(=O)c3ccco3)ccc2N2CCCCC2)c1 | 85% | 80.5% (inactive) | 85% (inactive) |  | 17.8% (inactive) | 48% | 65.9% | -4.4% (inactive) | 2.46% (inactive) | 65.9% (inactive) |
